Test results from PMC12584159 (Clinical and Translational Science, 2025).
Like-named read-outs stand apart in the source and are kept apart here.

Key:
[1] = Plasma pharmacokinetics of atogepant; type: in vivo, human
Method in brief: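 Fasted healthy men received a single oral 50 mg ¹⁴C dose. Blood was sampled pre-dose to 168 h, then every 72 h until discharge criteria or Day 29. Samples were centrifuged at ≥2500 g for 10 min at ~4°C, and plasma was stored at −70°C. K₂EDTA plasma was assayed by validated LC–MS/MS (1–1000 ng/mL), with BLQ set to zero. Noncompartmental analysis used actual times; ratios were taken to plasma total radioactivity.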

[2] = Urinary excretion of atogepant and renal clearance; type: in vivo, human; settings: mean ± SD; for Proportion of administered dose excreted in urine as atogepant (parent drug): LC–MS/MS, urine up to 360 h post‐dose
Method in brief: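 Urine was collected pre-dose and over 0–4, 4–8, 8–12, 12–24 h, then 24-h intervals until discharge criteria or study end, and stored at −20°C. Atogepant was measured by validated LC–MS/MS (1–1000 ng/mL), with BLQ set to zero. Radioactivity was measured by combustion/LSC. Ae0–t, CLR and fraction of dose excreted were computed.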

[3] = Mass balance: total radioactivity recovered in urine and feces; type: in vivo, human; settings: N = 6, mean ± SD; for Proportion of radioactive dose excreted in urine (total radioactivity): through last specimen collection
Method in brief: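 Healthy men received a single oral 50 mg (~200 μCi) ¹⁴C dose in PEG400/Ora-Sweet solution after a ≥10-h fast. Urine was collected in intervals and all feces during confinement; feces were weighed and homogenized. Pre-dose feces set background. Total radioactivity was measured by combustion/LSC, with BLQ (urine <89 dpm/mL, feces <81 dpm/g) set to zero. Collection continued until discharge criteria or Day 29.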

[4] = Metabolite profiling in plasma, urine and feces; type: in vivo, human; settings: for Feces %DE (dose excreted): feces 0–312 h [n = 1], 0–120 h [n = 3], 0–96 h [n = 2]; for Urine %DE (dose excreted): urine 0–24 h
Method in brief: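 After a single oral 50 mg ¹⁴C dose, plasma was pooled by Hamilton AUC scheme and extracted with acetonitrile. Urine (0–24 h) was pooled by sample weight, and fecal homogenates with ≥2% dose were acetonitrile-extracted. Profiling used HPLC with radiometric detection and high-resolution MS. Metabolite % was taken from radiochromatogram peak areas. Individual plasma through 312 h was also assayed for M23 by LC–MS/MS.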

Safety/tolerability = type: in vivo, human; settings: single 50 mg dose
Method in brief: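 Safety was monitored in all dosed participants after a single 50 mg oral dose, covering AEs (MedDRA 20.1 or newer), physical exam, 12-lead ECG, vital signs, hematology, coagulation, chemistry and urinalysis. ECG and vitals were taken on Day 1; labs and vitals on Day 2. TEAEs were new or worsening AEs within 30 days of dosing.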

[5] = Phase 3, placebo 1.8%, cited from earlier work
[6] = single 10–60 mg dose; healthy Japanese and White adults; cited from earlier work
[7] = simian chronic toxicology studies; ref internal data; cited from earlier work
CYP3A4, CYP2D6 = settings: human liver microsomes; cited from earlier work
human CGRP receptor = settings: preclinical studies; cited from earlier work
[8] = test system: organic anion transporting polypeptide (OATP); settings: cited from earlier work
P‐glycoprotein (P‐gp) = settings: cited from earlier work
[9] = test system: breast cancer resistance protein (BCRP); settings: cited from earlier work
[10] = cited from earlier work
[11] = cited from earlier work; remark: listed apart in the source
[12] = first‐generation gepants; cited from earlier work
[13] = plasma, single oral 50 mg, N = 6, mean ± SD

C[C@@H]1[C@H](c2c(F)ccc(F)c2F)C[C@H](NC(=O)c2cnc3c(c2)C[C@@]2(C3)C(=O)Nc3ncccc32)C(=O)N1CC(F)(F)F [Atogepant]
Time after dosing up to which atogepant plasma concentrations were measurable ([1]; LOQ 1 ng/mL): up to 120 h
AUC(0-inf) ([1]; male, human, plasma, po, 50 mg): 2220 ± 966 ng·h/mL
AUC(0-t) ([1]; male, human, plasma, po, 50 mg): 2180 ± 960 ng·h/mL
Cmax ([1]; male, human, plasma, po, 50 mg): 367 ± 189 ng/mL
half-life ([1]; male, human, plasma, po, 50 mg): 18.5 ± 11.9 h
AUC0–t, atogepant/total radioactivity ratio [1, 13]: 0.776 ± 0.167
AUC0–∞, atogepant/total radioactivity ratio [1, 13]: 0.728 ± 0.172
C max, atogepant/total radioactivity ratio [1, 13]: 0.997 ± 0.286
AUC0–∞, atogepant/total radioactivity ratio ([1]; plasma, single oral 50 mg, N = 6, mean ± SD, listed as atogepant): ~ 0.75
T max, atogepant ([1]; plasma, single oral 50 mg, N = 6, median (range)): 1 (0.98–2.98) hours
Proportion of administered dose excreted in urine as atogepant (parent drug) ([2]; N = 6): 4.84% ± 1.63%
Proportion of administered dose excreted in urine as atogepant (parent drug) ([2]; N = 6, listed as atogepant): Approximately 5%
Urine excretion, atogepant/total radioactivity ratio ([2]; N = 6): 0.605 ± 0.109
CLR (renal clearance), atogepant ([2]; single oral 50 mg, N = 6): 1.18 ± 0.33 L/h
Urine Ae0–t (total urine atogepant excretion) ([2]; up to 360 h post‐dose): 2.42 ± 0.82 mg
Proportion of radioactive dose excreted in feces (total radioactivity) ([3]; through last specimen collection (336 h, 14 days)): 81%
Proportion of radioactive dose excreted in urine (total radioactivity) [3]: 8%
Proportion of radioactive dose excreted in urine (total radioactivity) ([3]; listed as atogepant): ~ 8%
Disproportionate human metabolites ([4]; comparison of this study to in vivo rat and monkey studies): no disproportionate human metabolites
Feces %DE (dose excreted) ([4]; mean ± SD, ND = not detected or < 1% of dose or AUC0–t, listed as Parent): 42.2 ± 4.2%
Feces %DE (dose excreted) ([4]; mean ± SD, ND = not detected or < 1% of dose or AUC0–t, listed as parent drug): 42%
dose excreted ([4]; human, feces, oral, 50 mg, Share of fecal radioactivity recovery, unabsorbed drug, biliary excretion, and/or intestinal secretion): ~52%
Plasma %AUC0–t (percent of radioactive exposure) ([4]; pooled plasma 0–36 h (0–24 h for one participant), HPLC‐RAD, N = 6, mean ± SD, ND = not detected or < 1% of dose or AUC0–t): 84.7 ± 9.2%
Urine %DE (dose excreted) ([4]; N = 6, mean ± SD, ND = not detected or < 1% of dose or AUC0–t): 5%
Urine %DE (dose excreted) ([4]; N = 6, mean ± SD, ND = not detected or < 1% of dose or AUC0–t, listed as Parent): 5.21 ± 1.69%
Tolerability (Safety/tolerability; healthy males N = 6): well‐tolerated
ALT or AST elevations (Safety/tolerability; healthy participants N = 6): no ALT or AST elevations observed
Proportion of patients with ALT and AST elevations ≥ 3× upper limit of normal ([5]; atogepant 10 mg/day): 0.9%
Proportion of patients with ALT and AST elevations ≥ 3× upper limit of normal ([5]; atogepant 30 mg/day): 0.9%
Proportion of patients with ALT and AST elevations ≥ 3× upper limit of normal ([5]; atogepant 60 mg/day): 0.4%
CLR (renal clearance) [6]: 0.9 to 1.5 L/h
No‐observed‐adverse‐effect level [7]: 300 mg/kg
Enzymes metabolizing atogepant (CYP3A4, CYP2D6): predominantly metabolized via CYP3A4 with minor involvement of CYP2D6
Affinity, potency and selectivity for the receptor (human CGRP receptor): high affinity, potency, and selectivity
Substrate of OATP [8]: substrate
Substrate of P‐gp (P‐glycoprotein (P‐gp)): substrate
Substrate of BCRP [9]: substrate
Effect of quinidine (strong P‐gp inhibitor) on atogepant exposure ([10]; clinical DDI study): no clinically relevant increase in atogepant exposure
Effect of co‐administration on atogepant exposure ([10]; multiple‐dose rifampin (strong CYP3A4 and P‐gp inducer)): significantly decreased atogepant exposure
Effect of co‐administration on atogepant exposure ([10]; single‐dose rifampin (OATP inhibitor), healthy participants): significantly increased atogepant exposure
Accumulation with daily dosing [11]: does not accumulate with daily dosing
Bioavailability, tablet vs. PEG solution dosing [11]: higher with tablet vs. PEG solution dosing

O=C(CN1C(=O)C2(CCCC2)NC[C@H]1c1cc(F)cc(F)c1)Nc1ccc2c(c1)C[C@@]1(C2)C(=O)Nc2ncccc21 [MK‐3207]
Liver toxicity in clinical trials [12]: liver toxicity concerns

O=C(N[C@@H]1CC[C@@H](c2cccc(F)c2F)CN(CC(F)(F)F)C1=O)N1CCC(n2c(=O)[nH]c3ncccc32)CC1 [telcagepant]
Liver toxicity in clinical trials [12]: liver toxicity concerns
